# Screening data: PubChem, several laboratories
# Most compounds without a hit are left out; they make up all but 3.9% or so of the library.
# HSF1 inhib: HSF1 inhibition | AID 2098 | activity change, negative = inhibition, % at 7.5 µM (by protocol) | NIH3T3-HGL HSE-luciferase, MG132-induced, luminescence 8 h; active compounds read low | actives 0.77% (n = 300,000);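 active = more than half of replicate wells show activity change below -50%, luminescence cut by over half; inconclusive = some wells, but at most half, below -50%; inactive = no replicate well below -50%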;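 note: luciferase reports HSF-1 transcriptional activity via heat shock element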
# HCV core dimer: HCV core protein dimerization inhibition. TR-FRET GST/Flag-core106 dimerization, 1536-well. inhibition, % at 5 µM. actives 0.33% (n = 300,000);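 active = inhibition above the mean of all tested compounds plus 3 SD, set per screening campaign, cut at about 45% in these data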
#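 Assay system: tagged HCV core106 pair (GST and Flag); medium: KF-containing HEPES buffer, pH 7.45, DTT, CHAPS, BSA; also added: Eu donor and XL665 acceptor anti-tag antibodies; dosing: 5 µM single dose; timing: compound-protein-antibody incubation 4 h at 22.5 °C; signal: TR-FRET 671 and 617 nm emission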
# HSP90 inh: blocks HSP90-mediated luciferase refolding in reticulocyte lysate. Rabbit reticulocyte lysate, luciferase refolding luminescence, 3 h. inhibition, % at 5.6 µM. actives 0.91% (n = 290,000). AID 1789;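 active = inhibition above the screen-wide mean plus 3 SD, computed separately per campaign, cut at about 16% in these data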;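 note: inhibitors lower the luminescence because luciferase stays unfolded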
# HSF-1 act: increases HSF-1 driven luciferase reporter signal | activation, % at 9 µM | NIH3T3-HGL HSF-1 luciferase reporter, MG132, 8 h; 100% = twice DMSO control signal | AID 504408 | actives 1.7% (n = 300,000);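 active = mean replicate activation of at least 50% with a set share of replicates each reaching 50%; inconclusive = only one of those two conditions met; inactive = mean below 50% and too few replicates reaching it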
# NS3 helicase inh: HCV NS3 helicase inhibition; NS3 helicase DNA unwinding, Cy5 molecular beacon fluorescence; inhibition, % at 10.9 µM; actives 0.56% (n = 290,000);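 active = inhibition above the mean of all tested compounds plus 3 SD, set per campaign, cut at about 35% in these data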
#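 System: NS3 helicase fragment of HCV / Schedule: 1 h at 25 °C / Control set: DMSO alone as 0% and 110 µM thioflavine S as 100% / Reagent: Cy5/quencher beacon DNA duplex and ATP to start / Technique: Cy5 fluorescence / Replication: singlicate / Evaluation: % inhibition of end-to-start signal ratio versus controls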
# FID counter: fluorescent intercalator displacement, NS3 helicase counter-screen. DNA fluorescent intercalator displacement, fluorescence. inhibition, % at 7.9 µM. actives 0.17% (n = 290,000). AID 1845; in the data active = inhibition above about 37%;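 note: higher means more ethidium bromide displaced from hairpin DNA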
# HSP90 inh confirm: HSP90 inhibition, confirmation assay | shares compounds with HSP90 inh | rabbit reticulocyte lysate, luciferase refolding luminescence, 3 h | inhibition, % at 5.9 µM | actives 64% (n = 2,300) | AID 1846; in the data active = inhibition above about 18%
# FLuc counter: firefly luciferase inhibition, HSP90 counter-screen | shares compounds with HSP90 inh | purified native firefly luciferase, luminescence | inhibition, % at 5.9 µM | actives 48% (n = 2,300) | AID 1847;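 active = inhibition above the mean inhibition of all tested sample wells plus 3 SD, cut at about 10% in these data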
# Target sequence (P08659 whole entry, looked up): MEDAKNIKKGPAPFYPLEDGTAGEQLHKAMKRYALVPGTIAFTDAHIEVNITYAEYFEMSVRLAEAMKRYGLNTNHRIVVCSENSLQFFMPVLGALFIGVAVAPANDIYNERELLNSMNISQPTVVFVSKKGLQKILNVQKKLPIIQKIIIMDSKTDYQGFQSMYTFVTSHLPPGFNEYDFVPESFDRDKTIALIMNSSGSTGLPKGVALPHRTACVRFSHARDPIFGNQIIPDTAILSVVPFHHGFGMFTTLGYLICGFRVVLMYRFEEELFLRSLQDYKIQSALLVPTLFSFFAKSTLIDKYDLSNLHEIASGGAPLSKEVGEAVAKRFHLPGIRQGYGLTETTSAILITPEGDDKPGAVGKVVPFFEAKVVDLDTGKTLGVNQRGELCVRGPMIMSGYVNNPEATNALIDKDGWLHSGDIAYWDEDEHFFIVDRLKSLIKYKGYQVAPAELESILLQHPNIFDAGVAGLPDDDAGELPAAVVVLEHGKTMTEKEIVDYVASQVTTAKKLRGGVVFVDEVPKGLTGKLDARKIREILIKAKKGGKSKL
# Hits are given with their value; n = inactive; u = inconclusive; x = not tested or not shown.
SMILES,HSF1 inhib,HCV core dimer,HSP90 inh,HSF-1 act,NS3 helicase inh,FID counter,HSP90 inh confirm,FLuc counter
COc1cccc(NC(=O)NNC(=O)C(C)Oc2ccc3ccccc3c2)c1 (stereo unspecified),n,x,n,n,n,n,x,x
Cc1ccc(-c2cc3c(nn2)-c2ccccc2C3=O)cc1,n,n,28.4,n,n,n,75.4,89.1
CC1CC1C(=O)OCC(=O)NC(=O)NC12CC3CC(CC(C3)C1)C2 (stereo unspecified),n,n,n,n,n,n,x,x
COc1ccc(/C(N)=N/OC(=O)CCc2ccccc2)cc1OC,n,n,n,n,n,n,x,x
O=C(N/N=C/c1ccccc1[N+](=O)[O-])c1ccc2c(c1)OCCO2,n,n,22,n,n,n,58,36
Cc1ccc2nc(NC(=O)c3ccco3)sc2c1,n,n,45.2,n,n,n,82.8,79.0
COc1cc2nc(N(CCCN(C)C)C(=O)c3ccc(C(=O)c4ccccc4)cc3)sc2cc1OC,n,n,x,n,x,x,x,x
CCCCN(C(=O)c1ccc(N2CCCC2=O)cc1)c1c(N)n(Cc2ccccc2)c(=O)[nH]c1=O,n,n,x,n,x,x,x,x
CC1(C)Cc2c(sc(NC(=O)COc3ccc(Cl)cc3)c2C(N)=O)C(C)(C)N1,n,n,n,n,n,n,x,x
Cc1ccc(SCc2c(C#N)c3ccccc3n2C)cc1,n,n,n,n,n,n,x,x
COCCn1c(C)cc(C(=O)CSc2nnc(C)s2)c1C,-56,n,48,n,n,n,80,72
COc1cc(OC)c(NC2=CC(=O)C(=O)c3ccccc32)cc1Cl,n,n,44,n,n,n,34,n
Cc1ccsc1/C=N\NC(=O)c1n[nH]c2c1CCC2,n,n,20,n,n,n,48,43
C(=N\Nc1ccc2ccccc2n1)/c1ccc2c(c1)OCCO2,-80,n,68,n,n,n,93,92
Cn1cccc1C(=O)NCCc1ccccc1,n,n,19,n,n,n,39,26
Cc1ccc(NC(=O)CCc2nnc3ccc(NCc4ccco4)nn23)cc1,n,n,n,n,n,n,x,x
CN1CCN(C(=O)C2=C[C@@H](c3ccc(Br)cc3)C[C@@H](OCc3ccc(CO)cc3)O2)CC1,n,n,25,n,n,n,n,n
CC(C)n1cc(/C=N/Nc2ccc(C(=O)O)cc2)c2ccccc21,-82,n,63,n,n,n,71,62
O=C(NC12CC3CC(CC(C3)C1)C2)c1ccc(-c2ccccc2Cl)o1,n,n,25.7,n,n,n,37.6,30.1
CC(=O)CSc1ccc(-c2nc3ccccc3[nH]2)cn1,n,n,24,n,n,n,46,n
O=[N+]([O-])c1ccc(C2CC(c3ccccc3)=Nc3ccccc3S2)cc1 (stereo unspecified),n,n,n,n,n,n,x,x
COC(=O)c1ccc(CNC(=O)CSc2nnc(COc3ccccc3)n2C)o1,n,n,n,n,n,n,x,x
CCOc1ccc(C(=O)Nc2ccc3c(c2)OCCO3)cc1,n,n,22,118,n,n,37,16
COc1ccc(C(=O)Nc2ccccc2C(=O)Nc2ccccc2C(=O)O)cc1,n,n,n,u,n,n,x,x
O=C(NCc1cccs1)C1CCCCC1,n,n,26.0,n,n,n,n,n
SMILES,HSF1 inhib,HCV core dimer,HSP90 inh,HSF-1 act,NS3 helicase inh,FID counter,HSP90 inh confirm,FLuc counter
CC(C)(C)c1cc(-c2n[nH]c(=S)n2-c2ccc(Cl)cc2)n[nH]1,n,n,n,n,n,n,x,x
CCOc1ccc(CCNC(=O)COC(=O)/C=C/c2ccccc2OC)cc1OCC,n,n,x,n,x,x,x,x
Cc1ccc(CSc2nc3ccncc3[nH]2)cc1,n,n,62.7,n,n,n,79.5,68.7
Cc1c(C(=O)O)cccc1-n1c(C)cc(C=O)c1C,n,n,22,n,n,n,19,n
Cc1ccccc1Nc1nc(-c2sc(NC(=O)c3ccccc3)nc2C)cs1,n,n,59,n,n,n,30,n
Oc1ccccc1N=Cc1sc2ccccc2c1Cl,n,n,n,n,n,n,x,x
O=C(O)c1cc([N+](=O)[O-])ccc1Nc1ccccc1,n,n,n,n,n,n,x,x
COc1ccc(C(=O)Nc2ccccc2C(=O)N/N=C/c2ccncc2)cc1OC,n,n,28.9,n,n,n,60.8,19.1
COc1cc(N2Cc3ccccc3C2)ccc1C=O,n,46,54,n,n,n,40,n
CC(C)c1ccc(/C=C/C(=O)NCCCc2ccccc2)cc1,n,n,n,n,n,n,x,x
Cc1sc(NC(=O)CSc2nc(N)n(CC(=O)c3ccccc3)n2)c(C#N)c1C,n,n,n,n,n,n,x,x
Cc1ccc(NC(=O)CSc2nc3[nH]ncc3c(=O)[nH]2)cc1Cl,n,n,x,n,x,x,x,x
O=C(NCc1ccccc1)C1CCCN1C(=O)Nc1ccccc1[N+](=O)[O-] (stereo unspecified),n,x,n,n,n,n,x,x
O=C(N/N=C/c1ccc(Cl)cc1Cl)c1ccc2nc[nH]c2c1,n,n,n,n,n,n,x,x
Cc1nn(C(=O)c2c(-c3ccccc3)noc2C)c(C)c1N=Nc1cc(C(F)(F)F)cc(C(F)(F)F)c1,n,n,n,u,n,n,x,x
CCN1CCN(/C=N/c2nc3c(s2)CCCC3)CC1,-55.4,n,64.7,n,n,n,71.8,41.8
Cc1ccc(S(=O)(=O)/N=C2/NC(=O)/C(=C/c3ccc(Br)o3)S2)cc1,n,n,n,n,n,n,x,x
O=C(O)CSc1nnc(-c2ccc(Cl)cc2Cl)n1-c1ccc(Br)cc1,n,n,n,n,n,n,x,x
CCN(CC(=O)NCc1cccs1)S(=O)(=O)c1ccccc1Cl,n,n,x,n,x,x,x,x
CCN(CC)c1ccc2cc(NC(=O)CCC(=O)O)c(=O)oc2c1,n,n,33,n,n,n,36,n
Cc1[nH]nc2c1C1(CCN(C(=O)c3ccccc3)CC1)C(C#N)=C(N)O2,n,n,n,n,n,n,x,x
Cc1nn(-c2ccccc2)c(N)c1C(c1ccc(C(C)C)cc1)c1c(C)nn(-c2ccccc2)c1N,n,n,n,n,n,n,x,x
CCCn1c(N)c(CC)c(=O)[nH]c1=O,x,n,n,x,n,n,x,x
CCOC(=O)c1c(NC(=O)CSc2nnc(C)c(=O)[nH]2)sc(C)c1C,n,n,n,n,n,n,x,x
CCOC(=O)Cn1nc(C)n(-c2ccc(C(C)(C)C)cc2)c1=O,n,n,17.0,n,n,n,n,n
CC(C)CN1C(=O)NC(NC(=O)c2ccco2)(C(F)(F)F)C1=O (stereo unspecified),n,n,27,n,n,n,n,n
Cc1ccccc1Cn1nnc(-c2cccc(C(=O)O)c2)n1,n,n,37.5,n,n,n,53.7,66.1
Nc1ccn(Cc2ccccc2)n1,n,n,n,n,n,n,x,x
